# A selection: hits, their analogues and other compounds. The true share with any hit is near 3.6%.
# PAFAH2 FP inh: inhibitors of human PAFAH2. 0.99% of 340,000 active. inhibition, % at 3.39 µM. AID 492956. recombinant PAFAH2, FP-rhodamine activity probe, fluorescence polarization. Q99487;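 active means inhibition above the mean over all tested compounds plus 3 SD, cut at about 30% in these data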;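 further: inhibitors block probe labeling of enzyme so polarization drops; 0% = enzyme with DMSO and 100% = wells lacking PAFAH2 protein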
# IMP-1 inh: blocks Pseudomonas aeruginosa IMP-1 metallo-beta-lactamase; purified IMP-1, nitrocefin hydrolysis, epi-absorbance fluorescence; inhibition, % at 5.6 µM; 0.45% of 290,000 active; AID 1556;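 active means inhibition above the mean plus 3 SD of all compounds in the same screening run, cut at about 4.5% in these data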;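 further: 0% = IMP-1 with DMSO and 100% = DMSO wells lacking enzyme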
#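 System: purified IMP-1; amount: IMP-1 0.2 nM before substrate addition; compound: single dose, 5.6 µM; times: 25 °C, 15 min preincubation, 25 min reaction; signal: Epi-absorbance via hydrolysed-nitrocefin quenching of white-plate fluorescence, 480/530 nm, EDTA stop; benchmarks: DMSO with and without IMP-1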
# VIM-2 inhibitor: blocks Pseudomonas aeruginosa VIM-2 metallo-beta-lactamase | purified VIM-2, nitrocefin hydrolysis, epi-absorbance fluorescence | inhibition, % at 5.6 µM | 0.89% of 290,000 active | AID 1527;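 active means inhibition above the mean of all tested compounds plus 3 SD, cutoff set per screening run, cut at about 7.5% in these data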;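 further: red hydrolysis product quenches plate fluorescence so inhibitors raise well fluorescence; 0% = enzyme with DMSO and 100% = DMSO without enzyme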
# pPAFAH inh: inhibitors of human plasma PAF acetylhydrolase (pPAFAH). inhibition, % at 3.39 µM. AID 463082. 1.5% of 330,000 active. Q13093. recombinant pPAFAH, FP-rhodamine probe fluorescence polarization;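 active means inhibition above the mean inhibition across the screen plus 3 SD, cut at about 25% in these data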;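 further: inhibitors block binding of the rhodamine activity-based probe so polarization drops; 0% = enzyme with DMSO and 100% = wells lacking pPAFAH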
# Target sequence (Q13093 whole entry, looked up): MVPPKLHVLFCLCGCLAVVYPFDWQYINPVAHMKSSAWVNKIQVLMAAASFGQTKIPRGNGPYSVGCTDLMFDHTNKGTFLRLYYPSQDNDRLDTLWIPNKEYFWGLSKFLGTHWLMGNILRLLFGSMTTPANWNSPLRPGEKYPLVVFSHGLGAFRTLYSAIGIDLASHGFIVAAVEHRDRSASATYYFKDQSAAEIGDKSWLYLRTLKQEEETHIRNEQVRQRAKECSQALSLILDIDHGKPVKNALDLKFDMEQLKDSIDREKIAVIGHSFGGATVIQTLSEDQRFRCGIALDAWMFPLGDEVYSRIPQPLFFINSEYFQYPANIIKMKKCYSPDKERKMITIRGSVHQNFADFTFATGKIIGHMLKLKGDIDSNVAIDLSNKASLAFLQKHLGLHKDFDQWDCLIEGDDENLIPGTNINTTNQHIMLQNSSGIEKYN
# PAFAH1B3 FP inh: inhibitors of human PAFAH1B3 | 0.28% of 340,000 active | Q15102 | recombinant PAFAH1B3, FP-rhodamine probe, fluorescence polarization | inhibition, % at 3.39 µM;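 active means inhibition above the screen-wide average of all tested compounds plus 3 SD, cut at about 25% in these data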;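 further: 0% = enzyme with DMSO only and 100% = wells lacking PAFAH1B3 protein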
# PAFAH1B2 inh: inhibitors of human PAFAH1B2; recombinant PAFAH1B2, FP-rhodamine activity probe, fluorescence polarization; inhibition, % at 3.39 µM; 1.2% of 340,000 active;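 active means inhibition above the mean of all tested compounds plus 3 SD, cut at about 24% in these data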;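 further: 0% = enzyme with DMSO and 100% = wells lacking PAFAH1B2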
# Numbers without * were called inactive; / = no result given; ! = not active in a repeat.
SMILES,PAFAH2 FP inh,IMP-1 inh,VIM-2 inhibitor,pPAFAH inh,PAFAH1B3 FP inh,PAFAH1B2 inh
CCc1c(O)nc(SCC(=O)NC(C)(C)C)n(-c2ccccc2)c1=O,0,-1,4,5,1,6
CC(=O)C[C@@H](O)CC(=O)[C@@H]1OC(=O)CCCCCCCCc2ccccc21,-3,/,/,3,-11,28*
CC(Sc1nnc(CN2CCCC2)n1Cc1ccccc1)C(=O)Nc1ccc(F)cc1Cl (configuration not stated),0,/,/,/,2,5
Nc1nonc1N/N=C\c1ccccc1,-5,-2,-3,4,9,4
NC(=O)C1Cc2ccccc2CN1S(=O)(=O)c1ccc(Cl)s1 (configuration not stated),-5,-2,0,4,5,11
O=c1cc2oc3cc(O)c(O)cc3c(-c3ccccc3O)c-2cc1O,42*,2,4,/,-62,27*
COC(=O)C1CCC(=O)N1C(c1ccc(OC)cc1)c1cc(OC)c(OC)c(OC)c1 (configuration not stated),0,/,/,/,7,-2
COc1cccc2c1C1(O)C2CCCCCCCCCC12OCCCO2 (configuration not stated),11,/,/,/,0,25*
Nc1ncc(N=Nc2cc(C(=O)O)ccc2Cl)s1,22,-1,0,26*,22,8
Cc1cc(C)c(OCC(=O)OCC(=O)NCCC2=CCCCC2)c(C)c1,-1,/,/,33*,8,3
CC(=O)Oc1ccc(/C=N\NC(=O)c2cc3c(ccc4ccccc43)o2)cc1,-5,4.9*,-2,8,9,3
CCOC(=O)c1c(NC(=O)Cc2ccccc2)sc2c1CC(C)(C)NC2(C)C,-1,-3,-1,32*,6,-3
N#Cc1c(N2CCCC2)nc(N)c2c(N)nc(N3CCCC3)cc12,59*,-1,-5,16,63*,41*
CCc1cc(C(=O)OC)c(NC(=O)CC2Nc3cc(C)c(C)cc3NC2=O)s1 (configuration not stated),-1,-2,-1,0,12,0
O=C(N/N=C/c1c(O)ccc2ccccc12)c1cccnc1,11,0,-2,25*,25,20
Nc1cccc2c(O)cccc12,44*,/,/,10,35*,17
O=C(CSc1ccc(Cl)cc1)NNC(=O)c1cccnc1,5,-2,-2,6,1,28*
O=C(NCCCN1CCCC1=O)c1ccc(OCc2ccccc2)cc1,4,-4,-2,-4,-2,12
CC(=O)Nc1ccc(S(=O)(=O)N(C)CC(=O)OCC(=O)c2ccc3c(c2)NC(=O)CO3)cc1,-8,/,/,-1,1,2
COc1cccc(/C=N/N2CCN(c3ccc(Cl)cc3)CC2)c1OC,0,-1,1,5,5,33*
CC(=O)Oc1ccc2c(c1)O/C(=C\c1ccncc1)C2=O,-7,-2,1,3,3,0
O=S(=O)(NOCc1ccc(Cl)cc1)c1ccc(Cl)cc1,15,-2,-2,29*,7,56*
Cc1ccc(S(=O)(=O)Nc2ccc3oc(=O)sc3c2)c(C)c1,8,-2,0,16,-1,28*
O=C1CC(c2cccc(Br)c2)c2cc3c(cc2N1)CCC3 (configuration not stated),1,-3,-2,28*,4,5
O=S1(=O)CCOC[C@H](c2ccccc2)N1Cc1ccccc1F,-5,-3,0,3,3,29*
SMILES,PAFAH2 FP inh,IMP-1 inh,VIM-2 inhibitor,pPAFAH inh,PAFAH1B3 FP inh,PAFAH1B2 inh
O=C(C[C@H]1C/C=C/CC[C@H](Cc2ccc(F)cc2)C(=O)O[C@H](c2ccccc2)CNC1=O)NCCO,9,/,/,13,9,30*
O=S(=O)(N/N=C/c1ccc2c(c1)OCO2)c1ccc(Br)cc1,-1,0,-1,1,7,26*
CS(=O)(=O)c1nc(-c2ccc(F)cc2)cc(C(F)(F)F)n1,-13,-3,-2,/,-5,-4
CC1(c2nnc(-c3cccc(Cl)c3)o2)CC(c2ccc(OC(F)(F)F)cc2)=NO1 (configuration not stated),-4,0,-2,5,-2,1
Cn1c(=N)c(S(=O)(=O)c2ccc(F)cc2)cc2c(=O)n3ccccc3nc21,11,-4,1,3,15,2
Nc1ccc(N2CCN(c3ccc(F)cc3)CC2)cc1,-2,-5,-4,0,5,-2
Cc1ccc(NC(=O)NNC(=O)c2cc3ccccc3cc2O)cc1C,-13,-2,-2,22,22,7
COc1ccc(NS(=O)(=O)c2cccc(NC(=O)c3ccccn3)c2)cc1,0,0,-2,26*,-2,-1
COc1ccc(-c2cc(-c3ccc(OC)c(OC)c3)n[nH]2)c(O)c1,4,-3,-3,25*,3,5
CCN(C(=O)COC(=O)Cc1c[nH]c2ccccc12)c1c(N)n(Cc2ccccc2)c(=O)[nH]c1=O,3,/,/,5,9,1
COc1ccc(-c2ccc(NC(=O)c3ccco3)cc2)nn1,2,/,/,-8,5,0
Cc1oc2c(c1C(=O)O)C(=O)c1ccccc1C2=O,4,-3,-2,0,20,6
CC(C)Oc1cccc(C(=O)Nc2ccc(N3CCN(C)CC3)cc2)c1,-2,0,12*,5,1,2
CCOC(=O)NC1(Nc2cccc(Cl)c2)Oc2ccccc2O1,-3,-5,-1,33*,8,-3
O=C(Cc1ccccc1[N+](=O)[O-])NCC1(c2cccc3c2OCO3)OCCO1,1,/,/,/,2,4
c1ccc(Nc2nc(NCC3CCCO3)c3ccccc3n2)cc1 (configuration not stated),-1,-2,-2,6,3,5
CSc1cccc(NC(=O)c2[nH]c(C)c(C(C)=O)c2C)c1,-7,-2,0,8,2,0
COc1ccc2c(c1)/C(=C/c1cc(OC)c(OC)c(OC)c1)C(=O)N2,6,/,/,/,4,3
O=C(N[C@H]1C/C=C\C[C@@H](CC(=O)N(CCO)Cc2ccccc2)C(=O)N[C@H](Cc2c[nH]c3ccccc23)COC1=O)OCC1c2ccccc2-c2ccccc21,8,/,/,13,-2,3
CCOc1ccc([N+](=O)[O-])cc1CNC1CCCCCCC1,1,39*,1,-2,7,2
Oc1cccc(Nc2ccccc2)c1,0,/,/,1,5,5
CSc1ccc(C2C(C#N)=C(N)Oc3c2ccc(=O)c2c(C)oc(C)c32)cc1 (configuration not stated),24,-2,-3,31*,3,2
